# Measurements published in ChEMBL document CHEMBL3352600, “Structure-Based Design of Reactive Nucleosides for Site-Specific Modification of the A2A Adenosine Receptor” (ACS Med Chem Lett, 2014).
# Tests used:
# Adenosine receptor A2a [1] = molecular target: T1, Adenosine receptor A2a (Homo sapiens, UniProt P29274); test: Displacement of [3H]2-[p-(2-carboxyethyl)phenyl-ethylamino]-5'-N-ethylcarboxamidoadenosine from human adenosine A2a receptor expressed in HEK293 cells; format: cell-based
# Target sequence in this assay (P29274 whole entry): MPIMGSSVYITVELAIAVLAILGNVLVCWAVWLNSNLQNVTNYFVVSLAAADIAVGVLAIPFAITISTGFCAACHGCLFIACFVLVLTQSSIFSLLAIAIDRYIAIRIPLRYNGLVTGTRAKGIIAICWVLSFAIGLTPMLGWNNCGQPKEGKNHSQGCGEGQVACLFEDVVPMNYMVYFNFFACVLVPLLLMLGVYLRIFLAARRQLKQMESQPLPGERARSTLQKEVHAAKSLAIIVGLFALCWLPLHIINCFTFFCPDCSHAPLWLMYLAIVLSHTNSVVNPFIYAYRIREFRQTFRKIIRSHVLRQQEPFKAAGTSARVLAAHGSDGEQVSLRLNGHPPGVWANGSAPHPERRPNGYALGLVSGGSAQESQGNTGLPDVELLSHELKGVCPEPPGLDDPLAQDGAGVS
# Adenosine receptor A1 = molecular target: T2, Adenosine receptor A1 (Homo sapiens, UniProt P30542); test: Displacement of [3H]R-PIA from human adenosine A1 receptor expressed in CHO cells; format: cell-based
# T2 sequence (P30542 whole entry): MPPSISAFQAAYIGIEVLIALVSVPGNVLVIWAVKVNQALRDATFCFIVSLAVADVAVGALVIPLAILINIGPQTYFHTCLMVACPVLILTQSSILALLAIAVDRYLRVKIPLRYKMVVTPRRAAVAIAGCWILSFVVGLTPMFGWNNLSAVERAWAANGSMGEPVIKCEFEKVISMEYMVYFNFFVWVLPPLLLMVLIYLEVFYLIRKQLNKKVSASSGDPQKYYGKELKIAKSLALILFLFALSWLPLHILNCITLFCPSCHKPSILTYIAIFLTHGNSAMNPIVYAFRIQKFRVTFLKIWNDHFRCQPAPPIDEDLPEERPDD
# Adenosine receptor A3 = molecular target: T3, Adenosine receptor A3 (Homo sapiens, UniProt P0DMS8); test: Displacement of [125I]I-AB-MECA from human adenosine A3 receptor expressed in CHO cells; format: cell-based
# T3 sequence (P0DMS8 whole entry): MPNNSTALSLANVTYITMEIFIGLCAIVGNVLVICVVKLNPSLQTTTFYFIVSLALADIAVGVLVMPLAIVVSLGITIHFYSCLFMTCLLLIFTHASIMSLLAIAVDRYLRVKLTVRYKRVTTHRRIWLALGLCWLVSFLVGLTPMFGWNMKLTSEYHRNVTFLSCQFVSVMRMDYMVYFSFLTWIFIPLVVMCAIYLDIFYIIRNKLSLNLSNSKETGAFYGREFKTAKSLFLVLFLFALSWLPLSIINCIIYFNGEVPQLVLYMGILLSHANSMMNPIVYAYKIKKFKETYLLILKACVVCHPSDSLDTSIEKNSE
# [2] = molecular target: T4, Adenosine receptor A1 (Homo sapiens) (UniProt P30542); test: Displacement of [3H]R-PIA from human adenosine A1 receptor expressed in CHO cells at 10 uM; format: cell-based
# T4 sequence (whole entry): T2 sequence (P30542 whole entry)
# Outline: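 Single-point test at 10 μM on membranes of CHO cells stably expressing human A1 receptor, read as percent inhibition of [3H]R-PIA agonist binding. Nonspecific binding was defined with 10 μM NECA.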
# Adenosine receptor A2a [3] = molecular target: T1, Adenosine receptor A2a; test: Displacement of [3H]2-[p-(2-carboxyethyl)phenyl-ethylamino]-5'-N-ethylcarboxamidoadenosine from human adenosine A2a receptor expressed in HEK293 cells assessed as radioligand binding at 1 uM preincubated for 30 mins; format: cell-based
# Outline: (§1)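 Membranes of HEK293 cells stably expressing human A2A receptor were preincubated with compound (1 μM, 30 min). Membranes were then washed by repeated centrifugation cycles. Residual specific binding was measured with agonist [3H]CGS21680 (10 nM) or antagonist [3H]7 (1.0 nM) and expressed as percent binding remaining.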
# Target sequence in this assay (P29274 whole entry): as the sequence (P29274 whole entry) above
# Adenosine receptor A2a [4] = molecular target: T1, Adenosine receptor A2a; test: Displacement of [3H]4-[2-[7-amino-2-(2-furyl)-1,2,4-triazolo[1,5-a][1,3,5]triazin-5-yl-amino]ethylphenol from human adenosine A2a receptor K153A mutant expressed in COS-7 cells assessed as radioligand Bmax per mg of protein compound preincubated for 30 mins
# Target sequence in this assay (P29274 whole entry, looked up): as the sequence (P29274 whole entry) above
# Adenosine receptor A2a [5] = molecular target: T1, Adenosine receptor A2a; test: Agonist activity at human adenosine A2a receptor expressed in CHO cells assessed as stimulation of cAMP formation after 24 hrs; format: functional, cell-based
# Target sequence in this assay (P29274 whole entry): as the sequence (P29274 whole entry) above
# Adenosine receptor A2a [6] = molecular target: T1, Adenosine receptor A2a; test: Displacement of [3H]4-[2-[7-amino-2-(2-furyl)-1,2,4-triazolo[1,5-a][1,3,5]triazin-5-yl-amino]ethylphenol from human adenosine A2a receptor K150A mutant expressed in COS-7 cells assessed as radioligand Bmax per mg of protein compound preincubated for 30 mins
# Target sequence in this assay (P29274 whole entry, looked up): as the sequence (P29274 whole entry) above
# Adenosine receptor A2a [7] = molecular target: T1, Adenosine receptor A2a; test: Displacement of [3H]4-[2-[7-amino-2-(2-furyl)-1,2,4-triazolo[1,5-a][1,3,5]triazin-5-yl-amino]ethylphenol from wild type human adenosine A2a receptor expressed in COS-7 cells assessed as radioligand Kd compound preincubated for 30 mins
# Target sequence in this assay (P29274 whole entry): as the sequence (P29274 whole entry) above
# Homo sapiens [8] = species on record: Homo sapiens; test: Selectivity ratio of Ki for human adenosine A1 receptor to Ki for human adenosine A2A receptor
# Homo sapiens [9] = species on record: Homo sapiens; test: Selectivity ratio of Ki for human adenosine A3 receptor to Ki for human adenosine A2A receptor
# Adenosine receptor A2a [10] = molecular target: T1, Adenosine receptor A2a; test: Displacement of [3H]4-[2-[7-amino-2-(2-furyl)-1,2,4-triazolo[1,5-a][1,3,5]triazin-5-yl-amino]ethylphenol from human adenosine A2a receptor expressed in HEK293 cells assessed as radioligand binding at 1 uM preincubated for 30 mins; format: cell-based; outline: as §1
# Target sequence in this assay (P29274 whole entry): as the sequence (P29274 whole entry) above
SMILES,Ki (Adenosine receptor A2a [1]),Ki (Adenosine receptor A1),Ki (Adenosine receptor A3),inhibition [2],Activity (Adenosine receptor A2a [3]),Bmax (Adenosine receptor A2a [4]),EC50 (Adenosine receptor A2a [5]),Bmax (Adenosine receptor A2a [6]),Kd (Adenosine receptor A2a [7]),Ratio Ki (Homo sapiens [8]),Ratio Ki (Homo sapiens [9]),Activity (Adenosine receptor A2a [10])
CCNC(=O)[C@H]1O[C@@H](n2cnc3c(N)nc(NCCc4ccc(CCC(=O)Nc5ccc(O)c([N+](=O)[O-])c5)cc4)nc32)[C@H](O)[C@@H]1O,267 nM,1890 nM,171 nM,–,–,–,–,–,–,–,–,–
CCNC(=O)[C@H]1O[C@@H](n2cnc3c(N)nc(NCCc4ccc(CCC(=O)Nc5ccc(OC(=O)CCCC[C@@H]6SC[C@@H]7NC(=O)N[C@@H]76)c([N+](=O)[O-])c5)cc4)nc32)[C@H](O)[C@@H]1O,3280 nM,–,1960 nM,37%,–,–,–,–,–,–,–,–
CCNC(=O)[C@H]1O[C@@H](n2cnc3c(N)nc(NCCc4ccc(CCC(=O)Nc5ccc(OC(C)=O)c([N+](=O)[O-])c5)cc4)nc32)[C@H](O)[C@@H]1O,23 nM,500 nM,207 nM,–,19%,1.65 pmol,2.12 nM,0.2 pmol,2.24 nM,22,9,11%
CCNC(=O)[C@H]1O[C@@H](n2cnc3c(N)nc(NCCc4ccc(CCC(=O)Nc5ccc(OC(=O)CCCCN=[N+]=[N-])c([N+](=O)[O-])c5)cc4)nc32)[C@H](O)[C@@H]1O,4360 nM,–,1810 nM,30%,–,–,–,–,–,–,–,–
